# Test results as given in ChEMBL document CHEMBL1156306, “Discovery, biological evaluation, and structure-activity relationship of amidine based sphingosine kinase inhibitors” (J Med Chem, 2010).
# Activity calls are given as the source filed them. The rule behind the calls is not given here.
# Biological target: Diacylglycerol kinase gamma (Homo sapiens) (UniProt P49619)
# Test: Inhibition of DAGgamma up to 100 uM
# Details: not given
# In short: (§1)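 Recombinant diacylglycerol kinases (γ, δ1, ζ) tested with compound at concentrations up to 100 μM.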
# Diacylglycerol kinase gamma (Homo sapiens), sequence (P49619 whole entry): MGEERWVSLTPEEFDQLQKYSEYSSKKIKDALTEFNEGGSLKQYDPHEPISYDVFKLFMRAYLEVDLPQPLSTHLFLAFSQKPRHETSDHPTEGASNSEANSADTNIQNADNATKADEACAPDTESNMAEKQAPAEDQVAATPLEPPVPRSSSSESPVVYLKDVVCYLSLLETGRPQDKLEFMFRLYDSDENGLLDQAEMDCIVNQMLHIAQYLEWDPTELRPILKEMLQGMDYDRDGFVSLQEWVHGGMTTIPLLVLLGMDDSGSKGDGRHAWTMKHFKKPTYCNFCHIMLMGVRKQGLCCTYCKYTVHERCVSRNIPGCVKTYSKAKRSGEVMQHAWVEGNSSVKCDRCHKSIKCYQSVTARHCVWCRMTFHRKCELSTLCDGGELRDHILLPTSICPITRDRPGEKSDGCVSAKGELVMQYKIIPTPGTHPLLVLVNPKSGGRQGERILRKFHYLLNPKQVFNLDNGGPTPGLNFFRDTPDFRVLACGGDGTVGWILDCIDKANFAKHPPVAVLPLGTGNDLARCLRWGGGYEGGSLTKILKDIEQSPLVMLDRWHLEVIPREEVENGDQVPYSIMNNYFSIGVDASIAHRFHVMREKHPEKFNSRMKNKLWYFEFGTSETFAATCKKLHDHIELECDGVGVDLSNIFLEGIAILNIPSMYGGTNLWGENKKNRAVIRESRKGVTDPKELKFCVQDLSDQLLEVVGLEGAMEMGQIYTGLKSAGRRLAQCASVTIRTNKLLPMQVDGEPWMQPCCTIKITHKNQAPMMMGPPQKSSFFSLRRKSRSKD
row,inhibition,SMILES
1,inactive,CCCCCCCCCCCCc1ccc(NC(=O)C2(C(=N)N)CC2)cc1
2,inactive,CCCCCCCCCCCCc1ccc(C(=O)NC2(C(=N)N)CC2)cc1

# Biological target: T1, Diacylglycerol kinase delta (Homo sapiens) (UniProt Q16760)
# T1 sequence (whole entry): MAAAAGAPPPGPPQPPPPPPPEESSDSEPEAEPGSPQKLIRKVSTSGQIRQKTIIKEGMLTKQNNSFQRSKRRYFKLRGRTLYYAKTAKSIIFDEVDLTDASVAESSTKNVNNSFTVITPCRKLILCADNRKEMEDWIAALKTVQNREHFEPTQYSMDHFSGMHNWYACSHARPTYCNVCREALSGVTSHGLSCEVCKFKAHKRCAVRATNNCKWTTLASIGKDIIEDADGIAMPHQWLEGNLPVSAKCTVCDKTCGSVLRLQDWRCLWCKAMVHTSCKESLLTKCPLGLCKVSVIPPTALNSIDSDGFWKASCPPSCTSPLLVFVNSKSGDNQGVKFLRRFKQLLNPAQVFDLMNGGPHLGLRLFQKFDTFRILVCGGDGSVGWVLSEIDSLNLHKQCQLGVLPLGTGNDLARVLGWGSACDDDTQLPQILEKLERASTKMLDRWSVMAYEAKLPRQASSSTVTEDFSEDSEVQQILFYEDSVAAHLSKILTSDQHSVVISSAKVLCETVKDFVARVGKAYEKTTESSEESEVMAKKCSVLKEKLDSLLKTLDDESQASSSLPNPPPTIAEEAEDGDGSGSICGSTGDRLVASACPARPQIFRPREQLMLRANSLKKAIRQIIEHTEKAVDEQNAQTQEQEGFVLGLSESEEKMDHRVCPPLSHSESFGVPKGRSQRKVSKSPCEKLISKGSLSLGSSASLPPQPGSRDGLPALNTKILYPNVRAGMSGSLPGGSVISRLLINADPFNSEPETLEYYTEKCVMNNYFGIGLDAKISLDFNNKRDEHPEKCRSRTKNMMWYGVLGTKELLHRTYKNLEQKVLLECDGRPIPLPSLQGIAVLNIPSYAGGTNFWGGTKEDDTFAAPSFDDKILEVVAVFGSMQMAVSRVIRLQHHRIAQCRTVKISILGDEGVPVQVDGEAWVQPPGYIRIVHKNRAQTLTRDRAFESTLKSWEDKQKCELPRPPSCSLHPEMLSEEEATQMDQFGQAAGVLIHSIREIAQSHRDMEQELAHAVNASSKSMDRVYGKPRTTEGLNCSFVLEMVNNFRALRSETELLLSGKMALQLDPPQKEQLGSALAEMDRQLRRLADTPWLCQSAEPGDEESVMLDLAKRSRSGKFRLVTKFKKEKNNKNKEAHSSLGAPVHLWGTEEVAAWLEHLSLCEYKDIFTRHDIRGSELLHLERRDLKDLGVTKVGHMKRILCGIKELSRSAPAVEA
# Test: Inhibition of DAGdelta1 up to 100 uM
# Details: not given
# In short: as §1
row,inhibition,SMILES
1,inactive,CCCCCCCCCCCCc1ccc(NC(=O)C2(C(=N)N)CC2)cc1
2,inactive,CCCCCCCCCCCCc1ccc(C(=O)NC2(C(=N)N)CC2)cc1

# Biological target: Protein kinase C alpha type (Homo sapiens) (UniProt P17252)
# Test: Inhibition of PKCalpha up to 10 uM
# Details: not given
# In short: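 Compound tested at protein kinase C α at concentrations up to 10 μM.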
row,inhibition,SMILES
1,inactive,CCCCCCCCCCCCc1ccc(NC(=O)C2(C(=N)N)CC2)cc1
2,inactive,CCCCCCCCCCCCc1ccc(C(=O)NC2(C(=N)N)CC2)cc1

# Biological target: T2, Sphingosine kinase 2 (Mus musculus) (UniProt Q9JIA7)
# T2 sequence (whole entry): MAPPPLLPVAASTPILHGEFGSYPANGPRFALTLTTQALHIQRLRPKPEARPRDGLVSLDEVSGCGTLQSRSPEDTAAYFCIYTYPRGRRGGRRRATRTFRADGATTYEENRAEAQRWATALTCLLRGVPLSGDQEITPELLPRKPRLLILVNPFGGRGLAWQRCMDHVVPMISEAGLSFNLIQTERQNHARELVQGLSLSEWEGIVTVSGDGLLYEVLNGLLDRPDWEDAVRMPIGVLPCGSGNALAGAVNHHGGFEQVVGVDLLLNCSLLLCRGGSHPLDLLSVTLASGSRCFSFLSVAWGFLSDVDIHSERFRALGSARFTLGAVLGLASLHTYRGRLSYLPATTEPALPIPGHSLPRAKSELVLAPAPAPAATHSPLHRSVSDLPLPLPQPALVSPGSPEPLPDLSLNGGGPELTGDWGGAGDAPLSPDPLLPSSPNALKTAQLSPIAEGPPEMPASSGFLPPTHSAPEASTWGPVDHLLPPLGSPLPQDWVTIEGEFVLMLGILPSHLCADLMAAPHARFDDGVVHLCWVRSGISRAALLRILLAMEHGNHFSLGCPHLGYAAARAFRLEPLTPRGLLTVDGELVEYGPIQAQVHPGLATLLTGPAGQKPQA
# Test: Inhibition of mouse recombinant SPHK2 expressed in baculovirus-infected Sf9 cells in presence of sphingosine
# Details: not given
# In short: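 Enzyme source was a 10,000 × g supernatant of Sf9 cells infected for 72 h with baculovirus encoding mouse SphK2, using 2–3 μg protein per assay. Sphingosine phosphorylation conditions were as in an earlier report.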
row,SMILES,Ki [µM]
1,CCCCCCCCc1ccc(C(=O)N[C@@H](C)C(N)=O)cc1,> 100
2,CCCCCCCCCCc1ccc(NC(=O)C2(C(=N)N)CC2)cc1,4
3,CCCCCCCCCCCCCCCCc1ccc(C(=O)NC2(C(=N)N)CC2)cc1,10
4,CCCCCCCCc1ccc(C(=O)NC2(C(=N)N)CC2)cc1,23
5,CCCCCCCCCCCCc1ccc(C(=O)NC2(C(=N)N)CC2)cc1,0.5
6,CCCCCCCCc1ccc(C(=O)NCC(=N)N)cc1,60
7,CCCCCCCCCCCCCCc1ccc(NC(=O)C2(C(=N)N)CC2)cc1,> 100

# Second part, the compound after the results:
row,Ki [µM],SMILES
1,> 100,CCCCCCCCCCCCCCCCc1ccc(NC(=O)C2(C(=N)N)CC2)cc1
2,20,CCCCCCCCc1ccc(C(=O)N[C@@H](C)C(=N)N)cc1.Cl
3,25,CCCCCCCCc1ccc(C(=O)N[C@H](C)C(=N)N)cc1
4,6,CCCCCCCCCCCCc1ccc(NC(=O)C2(C(=N)N)CC2)cc1
5,4,CCCCCCCCCCc1ccc(C(=O)NC2(C(=N)N)CC2)cc1
6,> 100,CCCCCCCCc1ccc(C(=O)N[C@@H](C)C(=O)O)cc1
7,32,CCCCCCCCCCCCCCc1ccc(C(=O)NC2(C(=N)N)CC2)cc1

# Tested on: VSMC
# Test: Inhibition of FBS-induced SPHKk1 mRNA level in rat VSMC after 4 hrs by RT-PCR
# Type: functional
# Details: not given
# In short: (§2)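 Rat aortic VSMC stimulated with 10% FBS for 4 h. Total RNA extracted with Trizol and reverse-transcribed. Sphk1 and Sphk2 mRNA measured by quantitative real-time PCR and normalized to 18S rRNA, N=3.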
row,SMILES,inhibition
1,CCCCCCCCc1ccc(C(=O)N[C@@H](C)C(=N)N)cc1.Cl,inactive

# Tested on: VSMC
# Test: Inhibition of FBS-induced SPHKk2 mRNA level in rat VSMC after 4 hrs by RT-PCR
# Type: functional, cell-based
# Details: not given
# In short: as §2
row,SMILES,inhibition
1,CCCCCCCCc1ccc(C(=O)N[C@@H](C)C(=N)N)cc1.Cl,inactive

# Biological target: T3, Sphingosine kinase 2 (Rattus norvegicus) (UniProt A6JB73)
# T3 sequence (whole entry): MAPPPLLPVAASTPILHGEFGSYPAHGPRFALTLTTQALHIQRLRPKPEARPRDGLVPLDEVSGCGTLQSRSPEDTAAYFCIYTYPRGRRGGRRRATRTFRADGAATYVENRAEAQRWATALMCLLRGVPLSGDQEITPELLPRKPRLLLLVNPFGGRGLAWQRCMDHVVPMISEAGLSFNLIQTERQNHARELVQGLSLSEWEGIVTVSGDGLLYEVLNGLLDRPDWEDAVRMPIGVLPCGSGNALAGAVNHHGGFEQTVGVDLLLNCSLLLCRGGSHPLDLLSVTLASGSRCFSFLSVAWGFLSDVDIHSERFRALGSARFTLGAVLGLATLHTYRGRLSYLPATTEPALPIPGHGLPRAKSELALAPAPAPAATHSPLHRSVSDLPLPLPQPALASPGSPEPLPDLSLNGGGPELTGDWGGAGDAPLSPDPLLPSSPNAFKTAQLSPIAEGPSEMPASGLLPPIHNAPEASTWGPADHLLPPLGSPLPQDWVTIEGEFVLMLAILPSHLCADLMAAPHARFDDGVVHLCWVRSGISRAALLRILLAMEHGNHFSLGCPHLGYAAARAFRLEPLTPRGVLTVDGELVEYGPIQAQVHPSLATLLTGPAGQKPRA
# Test: Inhibition of [32P]S1P/FBS-stimulated SPHK2 in rat VSMC after 12 hrs relative to control
# Details: not given
# In short: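 Rat aortic VSMC stimulated with 10% FBS for 0, 3, 6 and 12 h. SphK2 activity measured as [32P]-S1P formation, N=3.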
row,inhibition,SMILES
1,inactive,CCCCCCCCc1ccc(C(=O)N[C@@H](C)C(=N)N)cc1.Cl

# Tested on: VSMC
# Test: Inhibition of FBS-induced intracellular concentration of S1P in rat VSMC
# Type: functional, cell-based
# Details: not given
row,SMILES,inhibition
1,CCCCCCCCc1ccc(C(=O)N[C@@H](C)C(=N)N)cc1.Cl,Active

# Tested on: not listed separately
# Test: Inhibition of FBS-induced cell proliferation of rat VSMC after 24 hrs by BrdU incorporation assay
# Type: functional, cell-based
# Details: not given
# In short: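 Rat aortic VSMC pretreated with compound for 30 min, then stimulated with 10% FBS for 24 h. Proliferation measured by BrdU incorporation (10 μM BrdU) using an immuno-absorbance read-out, dose-response, N=6.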
row,SMILES,EC50 [µM]
1,CCCCCCCCc1ccc(C(=O)N[C@@H](C)C(=N)N)cc1.Cl,10

# Tested on: not listed separately
# Test: Cytotoxicity against rat VSMC assessed as cell viability at 0.1 to 100 uM
# Type: cell-based
# Details: in the assay text read “0.001 to 100 uM” for “0.1 to 100 uM”
# In short: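 Rat aortic vascular smooth muscle cells, cultured in vitro, exposed to compound across 0.001–100 μM. Cytotoxic response read with the MultiTox-Fluor fluorescence assay, using 20 μM cyclosporine A as reference, N=3.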
row,SMILES,Activity
1,CCCCCCCCc1ccc(C(=O)N[C@@H](C)C(=N)N)cc1.Cl,Non-toxic

# Biological target: Sphingosine kinase 1 (Homo sapiens) (UniProt Q9NYA1)
# Test: not given
# Details: Sf9
# Sphingosine kinase 1 (Homo sapiens), sequence (Q9NYA1 whole entry): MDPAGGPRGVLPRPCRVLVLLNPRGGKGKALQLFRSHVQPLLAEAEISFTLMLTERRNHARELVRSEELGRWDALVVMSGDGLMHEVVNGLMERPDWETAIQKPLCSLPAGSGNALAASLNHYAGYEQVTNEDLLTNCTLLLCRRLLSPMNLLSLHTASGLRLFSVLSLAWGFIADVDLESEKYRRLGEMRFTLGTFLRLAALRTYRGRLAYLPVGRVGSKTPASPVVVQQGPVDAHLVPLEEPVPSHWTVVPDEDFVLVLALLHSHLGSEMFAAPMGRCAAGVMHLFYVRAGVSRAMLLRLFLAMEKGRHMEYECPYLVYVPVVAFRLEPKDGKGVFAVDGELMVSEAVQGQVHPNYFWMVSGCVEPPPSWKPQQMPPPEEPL
row,SMILES,Ki [µM]
1,CCCCCCCCc1ccc(C(=O)N[C@@H](C)C(N)=O)cc1,> 100
2,CCCCCCCCCCc1ccc(NC(=O)C2(C(=N)N)CC2)cc1,3
3,CCCCCCCCCCCCCCCCc1ccc(C(=O)NC2(C(=N)N)CC2)cc1,36
4,CCCCCCCCc1ccc(C(=O)NC2(C(=N)N)CC2)cc1,25
5,CCCCCCCCCCCCc1ccc(C(=O)NC2(C(=N)N)CC2)cc1,0.2
6,CCCCCCCCc1ccc(C(=O)NCC(=N)N)cc1,> 100
7,CCCCCCCCCCCCCCc1ccc(NC(=O)C2(C(=N)N)CC2)cc1,8.4

# The next lines start with the values.
row,Ki [µM],SMILES
1,30,CCCCCCCCCCCCCCCCc1ccc(NC(=O)C2(C(=N)N)CC2)cc1
2,55,CCCCCCCCc1ccc(C(=O)N[C@@H](C)C(=N)N)cc1.Cl
3,> 100,CCCCCCCCc1ccc(C(=O)N[C@H](C)C(=N)N)cc1
4,0.3,CCCCCCCCCCCCc1ccc(NC(=O)C2(C(=N)N)CC2)cc1
5,5,CCCCCCCCCCc1ccc(C(=O)NC2(C(=N)N)CC2)cc1
6,> 100,CCCCCCCCc1ccc(C(=O)N[C@@H](C)C(=O)O)cc1
7,10,CCCCCCCCCCCCCCc1ccc(C(=O)NC2(C(=N)N)CC2)cc1

# Tested on: VSMC
# Test: Inhibition of serum-induced cell proliferation of rat VSMC
# Details: not given
row,SMILES,inhibition
1,CCCCCCCCc1ccc(C(=O)N[C@@H](C)C(=N)N)cc1.Cl,Active

# Biological target: T2, Sphingosine kinase 2 (Mus musculus)
# Test: Ratio of Ki to Km for mouse recombinant SPHK2 expressed in baculovirus-infected Sf9 cells
# Details: not given
row,SMILES,Ratio
1,CCCCCCCCc1ccc(C(=O)N[C@@H](C)C(N)=O)cc1,> 20
2,CCCCCCCCCCc1ccc(NC(=O)C2(C(=N)N)CC2)cc1,0.8
3,CCCCCCCCCCCCCCCCc1ccc(C(=O)NC2(C(=N)N)CC2)cc1,2
4,CCCCCCCCc1ccc(C(=O)NC2(C(=N)N)CC2)cc1,4.6
5,CCCCCCCCCCCCc1ccc(C(=O)NC2(C(=N)N)CC2)cc1,0.1
6,CCCCCCCCc1ccc(C(=O)NCC(=N)N)cc1,12
7,CCCCCCCCCCCCCCc1ccc(NC(=O)C2(C(=N)N)CC2)cc1,> 20

# More lines, now with the values ahead:
row,Ratio,SMILES
1,> 20,CCCCCCCCCCCCCCCCc1ccc(NC(=O)C2(C(=N)N)CC2)cc1
2,4,CCCCCCCCc1ccc(C(=O)N[C@@H](C)C(=N)N)cc1.Cl
3,5,CCCCCCCCc1ccc(C(=O)N[C@H](C)C(=N)N)cc1
4,1.2,CCCCCCCCCCCCc1ccc(NC(=O)C2(C(=N)N)CC2)cc1
5,0.8,CCCCCCCCCCc1ccc(C(=O)NC2(C(=N)N)CC2)cc1
6,> 20,CCCCCCCCc1ccc(C(=O)N[C@@H](C)C(=O)O)cc1
7,6.4,CCCCCCCCCCCCCCc1ccc(C(=O)NC2(C(=N)N)CC2)cc1

# Tested on: not listed separately
# Test: Cytotoxicity against rat VSMC assessed as cell viability at 10 uM by microscopical analysis
# Details: not given
row,SMILES,Activity
1,CCCCCCCCc1ccc(C(=O)N[C@@H](C)C(=N)N)cc1.Cl,Non-toxic
